Columns and labels:
[1] = test system: K562; assay: Antiproliferative activity against human K562 cells after 48 hrs by MTT assay; format: functional; details: K562, 48 h
How it was run: (§1)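 Log-phase cells, harvested by trypsinization, seeded 24 h, then exposed to a range of compound concentrations for 48 h. Culture in RPMI 1640 with 4% FBS, penicillin/streptomycin, 37°C, 5% CO2. DMSO below 1% final; 5-Fu as positive control. Readout is MTT (0.5 mg/mL, 4 h), formazan dissolved in DMSO, absorbance at 570 nm. GI50 = 50% growth inhibition versus untreated cells; means ± SD of at least two independent experiments.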

[2] = test system: SH-SY5Y; assay: Antiproliferative activity against human SH-SY5Y cells after 48 hrs by MTT assay; format: functional; how it was run: as §1
[3] = test system: AGS; assay: Antiproliferative activity against human AGS cells after 48 hrs by MTT assay; format: functional; how it was run: as §1
[4] = Cytotoxicity against mouse HT22 cells after 48 hrs by MTT assay; format: cell-based, HT-22
How it was run: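 MTT readout after 48 h exposure; CC50 is the 50% cytotoxic concentration, mean of three repeated experiments.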

[5] = Selectivity ratio of GI50 for human K562 cells to GI50 for human SH-SY5Y cells; format: functional
[6] = Selectivity ratio of GI50 for human AGS cells to GI50 for human SH-SY5Y cells; format: functional
[7] = Selectivity index, ratio of GI50 for mouse HT22 cells to GI50 for human SH-SY5Y cells; format: toxicity; details: HT22 cells and SH-SY5Y cells, read-out: RatioGI50
[8] = test system: SH-SY5Y; assay: Potency index, ratio of 5-Fu GI50 to test compound GI50 for human SH-SY5Y cells; format: functional
[9] = test system: Tubulin (Sus scrofa); assay: Inhibition of pig brain tubulin polymerization at 10 uM by spectrophotometry relative to control
[10] = Selectivity index, ratio of GI50 for mouse HT22 cells to GI50 for human AGS cells; format: toxicity; details: HT22 cells and AGS cells, read-out: RatioGI50
[11] = test system: AGS; assay: Cell cycle arrest in human AGS cells assessed as accumulation at G0/G1 phase at 0.25 uM after 24 hrs by propidium iodide staining based flow cytometry (reference value: 52.87%); format: functional
How it was run: (§2)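 Cells washed twice in ice-cold PBS, fixed in ice-cold 70% ethanol, treated with 0.1 mg/mL RNase, stained with propidium iodide. Phase distribution determined by flow cytometry.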

[12] = test system: AGS; assay: Cell cycle arrest in human AGS cells assessed as accumulation at S phase at 0.25 uM after 24 hrs by propidium iodide staining based flow cytometry (reference value: 37.94%); format: functional; how it was run: as §2
[13] = test system: AGS; assay: Cell cycle arrest in human AGS cells assessed as accumulation at G2/M phase at 0.25 uM after 24 hrs by propidium iodide staining based flow cytometry (reference value: 9.18%); format: functional; how it was run: as §2
[14] = test system: AGS; assay: Cell cycle arrest in human AGS cells assessed as accumulation at G0/G1 phase at 0.5 uM after 24 hrs by propidium iodide staining based flow cytometry (reference value: 52.87%); format: functional; how it was run: as §2
[15] = test system: AGS; assay: Cell cycle arrest in human AGS cells assessed as accumulation at S phase at 0.5 uM after 24 hrs by propidium iodide staining based flow cytometry (reference value: 37.94%); format: functional; how it was run: as §2
[16] = test system: AGS; assay: Cell cycle arrest in human AGS cells assessed as accumulation at G2/M phase at 0.5 uM after 24 hrs by propidium iodide staining based flow cytometry (reference value: 9.18%); format: functional; how it was run: as §2
[17] = test system: AGS; assay: Cell cycle arrest in human AGS cells assessed as accumulation at G0/G1 phase at 1 uM after 24 hrs by propidium iodide staining based flow cytometry (reference value: 52.87%); format: functional; how it was run: as §2
[18] = test system: AGS; assay: Cell cycle arrest in human AGS cells assessed as accumulation at S phase at 1 uM after 24 hrs by propidium iodide staining based flow cytometry (reference value: 37.94%); format: functional; how it was run: as §2
[19] = test system: AGS; assay: Cell cycle arrest in human AGS cells assessed as accumulation at G2/M phase at 1 uM after 24 hrs by propidium iodide staining based flow cytometry (reference value: 9.18%); format: functional; how it was run: as §2
[20] = test system: AGS; assay: Cell cycle arrest in human AGS cells assessed as accumulation at G0/G1 phase at 2 uM after 24 hrs by propidium iodide staining based flow cytometry (reference value: 52.87%); format: functional; how it was run: as §2
[21] = test system: AGS; assay: Cell cycle arrest in human AGS cells assessed as accumulation at S phase at 2 uM after 24 hrs by propidium iodide staining based flow cytometry (reference value: 37.94%); format: functional; how it was run: as §2
[22] = test system: AGS; assay: Cell cycle arrest in human AGS cells assessed as accumulation at G2/M phase at 2 uM after 24 hrs by propidium iodide staining based flow cytometry (reference value: 9.18%); format: functional; how it was run: as §2
[23] = test system: AGS; assay: Induction of apoptosis in human AGS cells assessed as viable cells at 0.25 uM after 24 hrs by Annexin V-FITC/propidium iodide-double staining based flow cytometry (reference value: 69.90%); format: functional; details: read-out: Activity
[24] = test system: AGS; assay: Induction of apoptosis in human AGS cells assessed as early apoptotic cells at 0.25 uM after 24 hrs by Annexin V-FITC/propidium iodide-double staining based flow cytometry (reference value: 12.80%); format: functional
[25] = test system: AGS; assay: Induction of apoptosis in human AGS cells assessed as late apoptotic cells at 0.25 uM after 24 hrs by Annexin V-FITC/propidium iodide-double staining based flow cytometry (reference value: 16.90%); format: functional
[26] = test system: AGS; assay: Induction of apoptosis in human AGS cells assessed as necrotic cells at 0.25 uM after 24 hrs by Annexin V-FITC/propidium iodide-double staining based flow cytometry (reference value: 0.40%); format: functional
[27] = test system: AGS; assay: Induction of apoptosis in human AGS cells assessed as viable cells at 0.5 uM after 24 hrs by Annexin V-FITC/propidium iodide-double staining based flow cytometry (reference value: 69.90%); format: functional; details: read-out: Activity
[28] = test system: AGS; assay: Induction of apoptosis in human AGS cells assessed as early apoptotic cells at 0.5 uM after 24 hrs by Annexin V-FITC/propidium iodide-double staining based flow cytometry (reference value: 12.80%); format: functional
[29] = test system: AGS; assay: Induction of apoptosis in human AGS cells assessed as late apoptotic cells at 0.5 uM after 24 hrs by Annexin V-FITC/propidium iodide-double staining based flow cytometry (reference value: 16.90%); format: functional
[30] = test system: AGS; assay: Induction of apoptosis in human AGS cells assessed as necrotic cells at 0.5 uM after 24 hrs by Annexin V-FITC/propidium iodide-double staining based flow cytometry (reference value: 0.40%); format: functional
[31] = test system: AGS; assay: Induction of apoptosis in human AGS cells after 24 hrs by Annexin V-FITC/propidium iodide-double staining based flow cytometry; format: functional, cell-based
[32] = test system: AGS; assay: Cell cycle arrest in human AGS cells assessed as accumulation at G2/M phase after 24 hrs by propidium iodide staining based flow cytometry; format: functional; how it was run: as §2

SMILES: COc1ccc(N(C)c2ncnc3c2ncn3Cc2cc(OC)c(OC)c(OC)c2)cc1
- GI50 [1]: > 100 µM
- GI50 [2]: 0.26 µM
- GI50 [3]: > 100 µM
- CC50 at 48 h [4]: 23 µM
- RatioGI50 [5]: >230
- RatioGI50 [6]: >230
- selectivity ratio [7]: 88
- RatioGI50 [8]: 46
- inhibition [9]: 20%

SMILES: O=c1[nH]cc(F)c(=O)[nH]1 [FLUOROURACIL]
- GI50 [1]: 19 µM
- GI50 [2]: 12 µM
- GI50 [3]: 25 µM

SMILES: COc1ccc(N(C)c2nc(Cl)nc3[nH]cnc23)cc1
- GI50 [1]: > 100 µM
- GI50 [2]: > 100 µM
- GI50 [3]: 30 µM

SMILES: COc1ccc(N(C)c2ncnc3c2ncn3Cc2ccc(OC)c(OC)c2)cc1
- GI50 [1]: > 100 µM
- GI50 [2]: 0.43 µM
- GI50 [3]: > 100 µM
- CC50 at 48 h [4]: > 100 µM
- RatioGI50 [5]: >230
- RatioGI50 [6]: >230
- selectivity ratio [7]: 230
- RatioGI50 [8]: 28
- inhibition [9]: 18%

SMILES: COc1ccc(Cn2cnc3c(Cl)nc(Cl)nc32)cc1OC
- GI50 [1]: 7 µM
- GI50 [2]: 5.5 µM
- GI50 [3]: 11 µM
- inhibition [9]: 22%

SMILES: COc1ccc(N(C)c2ncnc3c2ncn3Cc2cc(OC)cc(OC)c2)cc1
- GI50 [1]: 42 µM
- GI50 [2]: > 100 µM
- GI50 [3]: > 100 µM

SMILES: COc1ccc(N(C)c2nc(Cl)nc3c2ncn3C)cc1
- GI50 [1]: 2.3 µM
- GI50 [2]: 3.4 µM
- GI50 [3]: 0.26 µM
- CC50 at 48 h [4]: > 100 µM
- selectivity ratio [7]: 23
- selectivity ratio [10]: 430
- Activity [11]: 50.11%
- Activity [12]: 39.78%
- Activity [13]: 10.11%
- Activity [14]: 47.34%
- Activity [15]: 39.98%
- Activity [16]: 12.68%
- Activity [17]: 36.62%
- Activity [18]: 38.2%
- Activity [19]: 25.18%
- Activity [20]: 21.64%
- Activity [21]: 14.87%
- Activity [22]: 63.49%
- viability at 0.25 µM [23]: 63.5%
- Activity [24]: 10.45%
- Activity [25]: 23.8%
- Activity [26]: 2.25%
- viability at 0.5 µM [27]: 59.2%
- Activity [28]: 12.35%
- Activity [29]: 27.6%
- Activity [30]: 0.85%
- Activity [31]: Dose-dependent effect
- Activity [32]: Dose-dependent effect
- inhibition [9]: 41%

SMILES: COc1ccc(N(C)c2ncnc3c2ncn3C)cc1
- GI50 [1]: > 100 µM
- GI50 [2]: > 100 µM
- GI50 [3]: > 100 µM

SMILES: COc1ccc(N(C)c2nc(Cl)nc3c2ncn3Cc2cc(OC)c(OC)c(OC)c2)cc1
- GI50 [1]: 41 µM
- GI50 [2]: 3 µM
- GI50 [3]: 85 µM
- inhibition [9]: 12%

SMILES: COc1ccc(N(C)c2ncnc3[nH]cnc23)cc1
- GI50 [1]: > 100 µM
- GI50 [2]: > 100 µM
- GI50 [3]: > 100 µM

SMILES: COc1ccc(Cn2cnc3c(Cl)ncnc32)cc1
- GI50 [1]: > 50 µM
- GI50 [2]: > 50 µM
- GI50 [3]: 29 µM

Source: ChEMBL document CHEMBL4130374, “Discovery of 9H-purins as potential tubulin polymerization inhibitors: Synthesis, biological evaluation and structure-activity relationships” (Eur J Med Chem, 2017)
